Converted amounts (≈) assume the structure as drawn. The source made the active and inactive calls. No cut-off for these calls is given here.
How the values were obtained:
[1] = target: T1, DNA topoisomerase 1 (Homo sapiens) (UniProt P11387); assay: Inhibition of DNA topoisomerase-1 (unknown origin) mediated DNA relaxation assessed as DNA intercalation at 1 ug/ml using supercoiled pBR322 plasmid DNA as substrate after 60 mins by ethidium bromide staining based agarose gel electrophoresis
T1 sequence (whole entry): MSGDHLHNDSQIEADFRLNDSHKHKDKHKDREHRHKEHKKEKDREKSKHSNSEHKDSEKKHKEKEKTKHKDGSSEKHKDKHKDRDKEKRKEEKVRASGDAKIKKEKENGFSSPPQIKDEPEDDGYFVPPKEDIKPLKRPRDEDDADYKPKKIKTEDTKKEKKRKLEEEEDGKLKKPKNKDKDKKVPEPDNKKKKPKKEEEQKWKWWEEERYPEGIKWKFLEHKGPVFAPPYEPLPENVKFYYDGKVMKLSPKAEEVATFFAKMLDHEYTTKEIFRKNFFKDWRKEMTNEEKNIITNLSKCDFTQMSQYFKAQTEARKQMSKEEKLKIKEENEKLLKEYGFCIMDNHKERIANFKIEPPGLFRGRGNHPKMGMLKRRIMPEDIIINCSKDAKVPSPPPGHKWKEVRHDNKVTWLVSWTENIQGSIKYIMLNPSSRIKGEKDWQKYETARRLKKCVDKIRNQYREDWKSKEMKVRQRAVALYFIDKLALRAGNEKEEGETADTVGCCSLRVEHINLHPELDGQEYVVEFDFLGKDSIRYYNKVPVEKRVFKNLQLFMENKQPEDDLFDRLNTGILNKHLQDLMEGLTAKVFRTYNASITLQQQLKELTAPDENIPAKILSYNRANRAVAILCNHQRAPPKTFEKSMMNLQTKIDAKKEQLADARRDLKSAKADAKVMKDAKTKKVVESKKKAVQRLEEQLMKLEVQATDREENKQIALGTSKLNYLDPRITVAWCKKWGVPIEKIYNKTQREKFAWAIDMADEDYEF
Outline: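 Top1 unwinding assay for DNA intercalation: supercoiled pBR322 plasmid treated with excess Top1 in presence of compounds (100 µM), with ethidium bromide (1 µg/mL) as intercalator control; compounds removed by phenol extraction after relaxation. Nicked, relaxed and supercoiled DNA forms resolved on gel.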

A549 = assay: Antiproliferative activity against human A549 cells after 72 hrs by MTT assay; format: functional, cell-based; conditions: Homo sapiens, A549, 72 h
HCT-116 [2] = assay: Antiproliferative activity against human HCT116 cells after 72 hrs by MTT assay; format: functional, cell-based; conditions: Homo sapiens, HCT-116, 72 h
ZR-75-30 = assay: Antiproliferative activity against human ZR-7530 cells after 72 hrs by MTT assay; format: functional, cell-based; conditions: Homo sapiens, ZR-75-30, 72 h
[3] = target: T1, DNA topoisomerase 1 (Homo sapiens); assay: Inhibition of DNA topoisomerase 1 (unknown origin) assessed as reduction in supercoiled pBR322 plasmid DNA relaxation at 100 uM after 15 mins by ethidium bromide staining based agarose gel electrophoresis
Outline: (§1)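 Supercoiled pBR322 plasmid incubated with Top1, with or without compound at 1, 10 and 100 µM. Relaxation inhibition read from agarose gel bands.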

[4] = target: T1, DNA topoisomerase 1 (Homo sapiens); assay: Inhibition of DNA topoisomerase-1 (unknown origin) mediated DNA relaxation assessed as DNA intercalation at 100 uM using supercoiled pBR322 plasmid DNA as substrate after 60 mins by ethidium bromide staining based agarose gel electrophoresis
Outline: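 Unwinding assay with excess Top1 acting on supercoiled pBR322 in the presence of compound at 100 µM. Ethidium bromide at 1 µg/mL used as intercalator reference. Compound removed by phenol extraction after relaxation. Nicked, relaxed and supercoiled forms resolved on gel.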

[5] = Solubility of the compound; format: physicochemical
HCT-116 [6] = assay: Cell cycle arrest in human HCT116 cells assessed as accumulation at G2 phase at 5 uM after 12 hrs by propidium iodide staining-based flow cytometry (reference value: 19%); format: functional
HCT-116 [7] = assay: Cell cycle arrest in human HCT116 cells assessed as accumulation at G2 phase at 5 uM after 36 hrs by propidium iodide staining-based flow cytometry (reference value: 21%); format: functional
[8] = target: T1, DNA topoisomerase 1 (Homo sapiens); assay: Inhibition of DNA topoisomerase 1 (unknown origin) assessed as reduction in supercoiled pBR322 plasmid DNA relaxation after 15 mins by ethidium bromide staining based agarose gel electrophoresis; outline: as §1
[9] = target: T1, DNA topoisomerase 1 (Homo sapiens); assay: Inhibition of DNA topoisomerase 1 (unknown origin) assessed as reduction in supercoiled pBR322 plasmid DNA relaxation at 1 uM after 15 mins by ethidium bromide staining based agarose gel electrophoresis; outline: as §1

With `CC[n+]1c(-c2ccccc2)c2cc(N)ccc2c2ccc(N)cc21` the inhibition [1] was “Active”.
`CC(=O)N1CCN(c2cc3c(c4nsnc24)C(=O)c2ccccc2C3=O)CC1` gave an IC50 (A549) of 17 µM, an IC50 (HCT-116 [2]) of 0.52 µM and an IC50 (ZR-75-30) of 0.42 µM. The inhibition [3] was “Active”, the inhibition [4] was “Active” and the solubility [5] was 7.98 µg/mL (≈ 20.3 µM). For the same compound, the Activity (HCT-116 [6]) was 34%, the Activity (HCT-116 [7]) was 56% and the inhibition [8] was “Dose-dependent effect”. For the same compound, the inhibition [9] was “Active”.
For `Cc1ccc(S(=O)(=O)c2cc3c(c4nsnc24)C(=O)c2ccccc2C3=O)cc1`, the IC50 (A549) was 50 µM, the IC50 (HCT-116 [2]) was 84 µM and the IC50 (ZR-75-30) was 90 µM. For the same compound, the solubility [5] was 0.14 µg/mL (≈ 0.333 µM).

Source: ChEMBL document CHEMBL4014301, “Design, synthesis and evaluation of 4-substituted anthra[2,1-c][1,2,5]thiadiazole-6,11-dione derivatives as novel non-camptothecin topoisomerase I inhibitors” (Bioorg Med Chem Lett, 2017)
